Test results from paper PMC7033594 (iScience, 2020).
Blank lines part the entries; values can stand above or below the compound they belong to.

Tests used:
PLC activity = PLC activity in seedlings after ABA treatment; type: in vivo, Arabidopsis; conditions: 50 μM ABA for 24 h
Procedure, shortened: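 Ten-day-old seedlings grown on MS agar were incubated 24 h in the dark in liquid half-strength MS with or without 50 µM ABA. PLC activity in seedling extracts was measured in triplicate with the EnzCheck direct PLC kit. Fluorescence was normalised to the kit's Bacillus cereus PC-PLC. Groups were compared by one-way ANOVA with Tukey's test.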

[1] = system: PI(4,5)P2 biosensor in Arabidopsis suspension cells; experiment: PI; type: cell-based; conditions: 50 µM ABA for 24h
full-length AtTSPO [2] = biological target: T1, full-length AtTSPO (Arabidopsis thaliana, UniProt O82245); experiment: Microscale thermophoresis, PI; type: binding
T1 sequence (O82245 1-196): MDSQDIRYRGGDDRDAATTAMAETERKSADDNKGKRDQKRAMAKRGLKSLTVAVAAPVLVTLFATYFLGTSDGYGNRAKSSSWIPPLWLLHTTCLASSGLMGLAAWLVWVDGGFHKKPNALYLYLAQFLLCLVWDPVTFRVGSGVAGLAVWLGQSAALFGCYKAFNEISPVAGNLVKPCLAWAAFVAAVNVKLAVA
Procedure, shortened: (§1)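 Microscale thermophoresis used His-tag labelling with RED-tris-NTA. Full-length or N-terminally truncated 10His protein from yeast was titrated against a PI(4,5)P2 concentration gradient in 50 mM Tris pH 8.0, 200 mM NaCl, 10% glycerol, 2% DDM and protease inhibitors. Laser power was 10, 20 or 40%. Values are mean ± SD of three experiments, with Kd from non-linear regression.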

AtTSPO^ΔN [3] = biological target: T2, AtTSPO^ΔN (Arabidopsis thaliana, UniProt O82245); experiment: Microscale thermophoresis, PI; type: binding; conditions: RED-tris-NTA label
T2 sequence (O82245 42-196): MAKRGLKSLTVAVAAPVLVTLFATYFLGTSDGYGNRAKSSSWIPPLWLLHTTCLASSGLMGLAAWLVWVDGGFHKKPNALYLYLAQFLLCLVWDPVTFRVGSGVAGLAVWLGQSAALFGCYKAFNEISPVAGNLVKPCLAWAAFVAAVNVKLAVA
Procedure, shortened: as §1

AtTSPO^Nter [4] = biological target: T3, AtTSPO^Nter (Arabidopsis thaliana, UniProt O82245); experiment: NMR 1H-15N HSQC titration of AtTSPO^Nter with lipids; type: binding
T3 sequence (O82245 1-49): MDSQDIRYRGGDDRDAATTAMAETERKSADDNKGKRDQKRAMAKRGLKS

full-length AtTSPO [5] = biological target: T1, full-length AtTSPO; experiment: Protein-lipid overlay; type: binding
Procedure, shortened: (§2)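 Lipids were spotted on nitrocellulose and air-dried 1 h: PA from CHCl3, and PI3P, PI4P and PI(4,5)P2 from 2% DDM. Commercial PIP strips were also used. Membranes were blocked in 3% BSA in TBS-Tween, incubated with purified protein in blocking buffer for 3 h at room temperature, then probed with primary and HRP secondary antibodies and developed by ECL.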

AtTSPO^Nter [6] = biological target: T3, AtTSPO^Nter; experiment: Protein-lipid overlay with purified AtTSPO N-terminal peptide; type: binding
Procedure, shortened: as §2

mTSPO = mTSPO (Mus musculus, UniProt P50637); experiment: Protein-lipid overlay with purified mouse TSPO; type: binding
Procedure, shortened: as §2

[7] = biological target: T4, AtTSPO-PIP2;7 interaction (Arabidopsis thaliana, UniProt O82245); experiment: Microscale thermophoresis of YFP-PIP2; type: binding; conditions: 50 μM lipid in trans
T4 sequence (O82245 1-196): T1 sequence (O82245 1-196)
T4 sequence (P93004 1-280 partner): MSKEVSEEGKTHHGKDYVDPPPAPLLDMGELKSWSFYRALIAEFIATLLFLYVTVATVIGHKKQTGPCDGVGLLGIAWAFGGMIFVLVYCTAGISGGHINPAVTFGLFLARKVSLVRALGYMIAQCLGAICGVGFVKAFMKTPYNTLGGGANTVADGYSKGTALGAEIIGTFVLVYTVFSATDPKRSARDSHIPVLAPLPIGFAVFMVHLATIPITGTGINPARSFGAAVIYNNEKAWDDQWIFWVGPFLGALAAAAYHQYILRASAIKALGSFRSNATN
Procedure, shortened: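 The aquaporin (mVenus-tagged YFP-PIP2;7) was a DDM-solubilised microsomal fraction from transgenic Arabidopsis seedlings. It was titrated against a range of AtTSPO concentrations, with 50 µM PI(4,5)P2, phosphatidylcholine, or no lipid added. Buffer was 50 mM Tris pH 8.0, 200 mM NaCl, 10% glycerol, 2% DDM. YFP was read through the green filter. Normalised data from three experiments (mean ± SD) were fitted by non-linear regression.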

full-length AtTSPO [8] = biological target: T1, full-length AtTSPO; experiment: Microscale thermophoresis, phosphatidic acid titrated against full-length AtTSPO; type: binding; conditions: protein labeled with NT-647-NHS, non-linear fitting
Procedure, shortened: (§3)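 Microscale thermophoresis was run on a Monolith NT115. Lysine residues of yeast-derived full-length protein or bacterially expressed N-terminal peptide were labelled with NT-647-NHS. Labelled protein was titrated against a PA concentration gradient in 50 mM Tris pH 8.0, 200 mM NaCl, 10% glycerol, 2% DDM and protease inhibitors. LED power was 100%. Kd came from non-linear fitting of normalised fluorescence.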

[9] = biological target: T5, N-terminal peptide (AtTSPO^Nter) (Arabidopsis thaliana, UniProt O82245); type: binding; conditions: thermophoresis; peptide labeled with NT-647-NHS; non-linear fitting
T5 sequence (O82245 1-49): T3 sequence (O82245 1-49)
Procedure, shortened: as §3

AtTSPO^ΔN [10] = biological target: T2, AtTSPO^ΔN; experiment: Membrane-spotted PA gradient / PA pull-down with AtTSPO^ΔN; type: binding; conditions: membrane-spotted gradient of PA
Procedure, shortened: as §2

Chain of mTSPO (P50637 whole entry): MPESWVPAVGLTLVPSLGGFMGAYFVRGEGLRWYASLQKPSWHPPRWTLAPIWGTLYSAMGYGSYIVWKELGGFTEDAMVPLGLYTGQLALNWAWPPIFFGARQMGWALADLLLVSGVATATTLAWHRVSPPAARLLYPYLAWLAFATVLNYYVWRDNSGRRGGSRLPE

Kd (full-length AtTSPO [2]): 2300 ± 700 µM | binding to AtTSPO^ΔN (AtTSPO^ΔN [3]): no binding was observed | Kd (AtTSPO^Nter [4]): ~150 µM | binding to purified full-length AtTSPO (full-length AtTSPO [5]): could bind | binding to N-terminal peptide of AtTSPO (AtTSPO^Nter [6]): could bind | binding to mTSPO (mTSPO): did not bind
Compound: CCCCCCCC/C=C\CCCCCCCC(=O)OC[C@H](COP(=O)(O)O[C@@H]1[C@H](O)[C@H](O)[C@@H](OP(=O)(O)O)[C@H](OP(=O)(O)O)[C@H]1O)OC(=O)CCCCCCC/C=C\CCCCCCCC [PI(4,5)P2, 1,2-dioleoyl-sn-glycero-3-phospho-(1’-myo-inositol-4’,5’-bisphosphate)]
AtTSPO and Venus-PIP2;7 interaction [7]: clearly indicating a protein-protein interaction

binding to purified full-length AtTSPO (full-length AtTSPO [5]): could bind | binding to N-terminal peptide of AtTSPO (AtTSPO^Nter [6]): could bind
Compound: PI4P

binding to purified full-length AtTSPO (full-length AtTSPO [5]): could bind | binding to N-terminal peptide of AtTSPO (AtTSPO^Nter [6]): could bind
Compound: PI5P

binding to purified full-length AtTSPO (full-length AtTSPO [5]): bound all tested PIs except PI(3,4)P2
Compound: PI(3,4)P2

The remaining lines, values behind:

Compound: CC1=CC(=O)CC(C)(C)[C@@]1(O)/C=C/C(C)=C\C(=O)O [ABA, abscisic acid]
effect on PLC activity (PLC activity; KO TSPO seedlings): no effect | increase of PLC activity (PLC activity; OE TSPO seedlings): ~4 fold | enhancement of PLC activity compared with untreated samples (PLC activity; WT seedlings): ~20% | effect on PLC activity (PLC activity; seedlings overexpressing N-terminally truncated AtTSPO): no effect | distribution of the PI(4,5)P2 biosensor [1]: partial redistribution of the PI(4,5)P2 biosensor from the PM to the cytosol

Compound: PI3P
binding to purified full-length AtTSPO (full-length AtTSPO [5]): could bind | binding to N-terminal peptide of AtTSPO (AtTSPO^Nter [6]): could bind | binding to mTSPO (mTSPO): bind

Compound: phosphatidic acid [PA]
Kd (full-length AtTSPO [8]): 2100 µM | Kd [9]: 3300 µM | binding to purified full-length AtTSPO (full-length AtTSPO [5]): bound | binding to AtTSPO^ΔN (AtTSPO^ΔN [10]): could not bind

Compound: phosphatidylcholine [PC]
AtTSPO and Venus-PIP2;7 interaction [7]: no interaction

Compound: phosphatidylserine [PS]
binding to purified full-length AtTSPO (full-length AtTSPO [5]): bound
